Results: ChEMBL document CHEMBL3784976 (J Med Chem, 2016)

What was measured:
[1] = biological target: T1, Transient receptor potential cation channel subfamily A member 1 (Homo sapiens, UniProt O75762); experiment: Antagonist activity at human TRPA1 expressed in tetracycline-inducible T-REx expression system transfected CHO cells assessed as inhibition of AITC-induced Ca2+ influx preincubated for 2 mins followed by AITC addition measured for 2 mins by Fluo-4 dye based FLIPR assay; assay type: cell-based
T1 sequence (O75762 whole entry): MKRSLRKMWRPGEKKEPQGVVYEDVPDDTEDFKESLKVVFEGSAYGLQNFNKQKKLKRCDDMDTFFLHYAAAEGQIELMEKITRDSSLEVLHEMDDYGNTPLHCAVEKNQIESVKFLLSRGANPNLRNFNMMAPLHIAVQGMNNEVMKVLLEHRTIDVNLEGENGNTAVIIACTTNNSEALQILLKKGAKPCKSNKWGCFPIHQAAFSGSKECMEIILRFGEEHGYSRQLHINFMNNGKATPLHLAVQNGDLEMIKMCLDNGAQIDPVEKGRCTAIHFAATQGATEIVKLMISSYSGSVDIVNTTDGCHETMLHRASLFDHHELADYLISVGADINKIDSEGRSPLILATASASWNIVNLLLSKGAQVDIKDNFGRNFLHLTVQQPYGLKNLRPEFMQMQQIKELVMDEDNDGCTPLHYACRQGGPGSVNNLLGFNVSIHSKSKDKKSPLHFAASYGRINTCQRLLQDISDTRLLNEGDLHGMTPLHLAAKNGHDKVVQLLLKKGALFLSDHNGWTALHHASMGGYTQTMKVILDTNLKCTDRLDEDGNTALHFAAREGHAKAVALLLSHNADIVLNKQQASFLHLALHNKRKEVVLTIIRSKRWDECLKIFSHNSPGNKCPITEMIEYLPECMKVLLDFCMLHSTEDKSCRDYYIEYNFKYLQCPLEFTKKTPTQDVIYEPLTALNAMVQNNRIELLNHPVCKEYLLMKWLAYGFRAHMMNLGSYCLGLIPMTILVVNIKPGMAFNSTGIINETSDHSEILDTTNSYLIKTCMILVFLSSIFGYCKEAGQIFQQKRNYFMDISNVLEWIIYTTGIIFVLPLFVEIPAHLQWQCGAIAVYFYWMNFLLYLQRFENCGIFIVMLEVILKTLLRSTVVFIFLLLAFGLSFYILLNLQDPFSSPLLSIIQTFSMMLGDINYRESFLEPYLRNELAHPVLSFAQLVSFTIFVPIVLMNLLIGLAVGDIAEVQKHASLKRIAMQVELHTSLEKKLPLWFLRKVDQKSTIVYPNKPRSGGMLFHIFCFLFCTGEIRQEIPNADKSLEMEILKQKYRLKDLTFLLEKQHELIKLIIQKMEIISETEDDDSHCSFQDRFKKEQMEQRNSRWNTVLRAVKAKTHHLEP

[2] = biological target: T2, Transient receptor potential cation channel subfamily A member 1 (Rattus norvegicus, UniProt Q6RI86); experiment: Antagonist activity at rat TRPA1 expressed in tetracycline-inducible T-REx expression system transfected CHO cells assessed as inhibition of AITC-induced Ca2+ influx preincubated for 2 mins followed by AITC addition measured for 2 mins by Fluo-4 dye based FLIPR assay; assay type: cell-based
T2 sequence (Q6RI86 whole entry): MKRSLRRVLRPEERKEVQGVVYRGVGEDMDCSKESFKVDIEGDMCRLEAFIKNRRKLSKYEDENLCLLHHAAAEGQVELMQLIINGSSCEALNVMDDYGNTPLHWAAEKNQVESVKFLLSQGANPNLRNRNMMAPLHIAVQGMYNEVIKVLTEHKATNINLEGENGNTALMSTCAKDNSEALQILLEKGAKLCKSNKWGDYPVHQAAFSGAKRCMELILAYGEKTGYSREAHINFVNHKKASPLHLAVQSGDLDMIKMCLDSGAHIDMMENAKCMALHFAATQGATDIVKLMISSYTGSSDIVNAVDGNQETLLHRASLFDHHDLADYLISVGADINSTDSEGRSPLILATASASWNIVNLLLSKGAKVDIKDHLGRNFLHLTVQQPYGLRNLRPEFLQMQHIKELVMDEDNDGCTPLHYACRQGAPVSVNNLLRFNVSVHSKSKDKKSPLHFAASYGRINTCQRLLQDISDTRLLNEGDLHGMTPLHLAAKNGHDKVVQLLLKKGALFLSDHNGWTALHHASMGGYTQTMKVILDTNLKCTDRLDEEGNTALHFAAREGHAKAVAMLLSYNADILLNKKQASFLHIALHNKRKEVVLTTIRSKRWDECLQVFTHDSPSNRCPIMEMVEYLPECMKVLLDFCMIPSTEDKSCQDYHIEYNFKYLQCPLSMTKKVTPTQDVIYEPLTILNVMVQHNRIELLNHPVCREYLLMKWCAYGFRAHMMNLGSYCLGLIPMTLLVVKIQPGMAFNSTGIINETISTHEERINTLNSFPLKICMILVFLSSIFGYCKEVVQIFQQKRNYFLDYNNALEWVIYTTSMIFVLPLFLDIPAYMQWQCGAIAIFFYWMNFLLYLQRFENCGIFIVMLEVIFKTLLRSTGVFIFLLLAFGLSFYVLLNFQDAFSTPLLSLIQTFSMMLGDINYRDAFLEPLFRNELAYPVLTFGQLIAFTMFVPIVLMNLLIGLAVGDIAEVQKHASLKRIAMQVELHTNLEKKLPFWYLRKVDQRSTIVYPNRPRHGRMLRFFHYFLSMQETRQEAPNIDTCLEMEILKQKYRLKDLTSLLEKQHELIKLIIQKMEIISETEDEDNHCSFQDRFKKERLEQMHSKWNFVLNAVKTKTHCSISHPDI

[3] = Apparent intrinsic clearance in human liver microsomes; assay type: ADME; details: read-out: CLH(app)
[4] = Apparent intrinsic clearance in rat liver microsomes; assay type: ADME; details: read-out: CLH(app)
[5] = biological target: T1, Transient receptor potential cation channel subfamily A member 1; experiment: Antagonist activity at human TRPA1 expressed in tetracycline-inducible T-REx expression system transfected CHO cells assessed as inhibition of AITC-induced 45Ca2+ uptake preincubated for 1 min followed by AITC addition measured after 12 mins; assay type: cell-based
[6] = AUC (infinity) in rat at 30 mg/kg, po; assay type: ADME, organism-based; design: dose 30 mg/kg, time infinity, route oral; details: in vivo
Procedure, shortened: (§1)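 Rat oral PK at 30 mg/kg (10 mg/kg for one analogue) in 1% Tween 80/2% HPMC/97% water with methanesulfonic acid, pH 2.2.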

[7] = Tmax in rat at 30 mg/kg, po; assay type: ADME, organism-based; details: in vivo
Procedure, shortened: (§2)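 Rats dosed orally at 30 mg/kg, or 10 mg/kg for one analogue, in 1% Tween 80/2% HPMC/97% water with methanesulfonic acid, pH 2.2.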

Rattus norvegicus [8] = experiment: fCmax in rat at 30 mg/kg, po; assay type: ADME, organism-based; details: in vivo; procedure, shortened: as §2
[9] = Half life in rat at 30 mg/kg, po; assay type: ADME, organism-based; details: in vivo; procedure, shortened: as §2
[10] = biological target: T1, Transient receptor potential cation channel subfamily A member 1; experiment: Agonist activity at human TRPA1 expressed in tetracycline-inducible T-REx expression system transfected CHO cells by 45Ca2+ uptake assay; assay type: cell-based
[11] = biological target: T2, Transient receptor potential cation channel subfamily A member 1; experiment: Agonist activity at rat TRPA1 expressed in tetracycline-inducible T-REx expression system transfected CHO cells by 45Ca2+ uptake assay; assay type: cell-based
[12] = Oral bioavailability in rat at 30 mg/kg; assay type: ADME, organism-based; details: in vivo; procedure, shortened: as §2
[13] = Clearance in rat at 0.5 mg/kg, iv as single dose; assay type: ADME, organism-based; details: in vivo
[14] = biological target: T2, Transient receptor potential cation channel subfamily A member 1; experiment: Antagonist activity at rat TRPA1 expressed in tetracycline-inducible T-REx expression system transfected CHO cells assessed as inhibition of AITC-induced 45Ca2+ uptake preincubated for 1 min followed by AITC addition measured after 12 mins; assay type: cell-based
Rattus norvegicus [15] = experiment: Unbound clearance in rat at 0.5 mg/kg, iv as single dose; assay type: ADME, organism-based; details: in vivo
Procedure, shortened: (§3)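 Single intravenous dose of 0.5 mg/kg given to rats, formulated in 100% DMSO.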

[16] = Ratio of fCmax in rat at 30 mg/kg, po to IC50 for rat TRPA1 expressed in tetracycline-inducible T-REx expression system transfected CHO cells by 45Ca2+ uptake assay
[17] = Fraction unbound in rat plasma; assay type: ADME, cell-free
[18] = Half life in rat at 0.5 mg/kg, iv administered as single dose; assay type: ADME, organism-based; details: in vivo; procedure, shortened: as §3
[19] = Volume of distribution at steady state in rat at 0.5 mg/kg, iv as single dose; assay type: ADME, organism-based; details: in vivo, read-out: Vdss; procedure, shortened: as §3
[20] = Cmax in rat at 30 mg/kg, po; assay type: ADME, organism-based; design: dose 30 mg/kg, route oral; details: in vivo; procedure, shortened: as §1
[21] = AUC (infinity) in rat at 10 mg/kg, po; assay type: ADME, organism-based; design: dose 10 mg/kg, time infinity, route oral; details: in vivo; procedure, shortened: as §1
[22] = Tmax in rat at 10 mg/kg, po; assay type: ADME, organism-based; details: in vivo; procedure, shortened: as §2
[23] = Half life in rat at 10 mg/kg, po; assay type: ADME, organism-based; details: in vivo; procedure, shortened: as §2
[24] = Cmax in rat at 10 mg/kg, po; assay type: ADME, organism-based; design: dose 10 mg/kg, route oral; details: in vivo; procedure, shortened: as §1
Rattus norvegicus [25] = experiment: fCmax in rat at 10 mg/kg, po; assay type: ADME, organism-based; details: in vivo; procedure, shortened: as §2
[26] = Ratio of fCmax in rat at 10 mg/kg, po to IC50 for rat TRPA1 expressed in tetracycline-inducible T-REx expression system transfected CHO cells by 45Ca2+ uptake assay
Procedure, shortened: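 Rat oral PK dosed at 10 mg/kg in 1% Tween 80/2% HPMC/97% water/methanesulfonic acid pH 2.2. Unbound Cmax divided by rat TRPA1 45Ca2+ IC50.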

[27] = biological target: Transient receptor potential cation channel subfamily V member 3 (Rattus norvegicus); experiment: Antagonist activity at rat TRPV3 expressed in tetracycline-inducible T-REx expression system transfected CHO cells assessed as inhibition of […]-induced Ca2+ influx preincubated for 1 min followed by […] addition measured for 1 min by luminescence assay
[28] = biological target: T2, Transient receptor potential cation channel subfamily A member 1; experiment: Agonist activity at rat TRPA1 expressed in tetracycline-inducible T-REx expression system transfected CHO cells assessed as increase in Ca2+ influx measured for 2 mins by Fluo-4 dye based FLIPR assay; assay type: cell-based
Procedure, shortened: (§4)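 FLIPR Tetra Ca2+ flux with Fluo-4 NW dye plus probenecid. Cells were seeded 24 h ahead in medium with […]. Dye loading ran 30 min at 37 °C, then 30 min at RT. Compound was added and agonist signal read for 2 min. Data were expressed as POC of DMSO (low) vs saturating AITC (high: 15 μM human, 200 μM rat) and fitted to a four-parameter equation.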

[29] = biological target: Transient receptor potential cation channel subfamily V member 1 (Homo sapiens, UniProt Q8NER1); experiment: Antagonist activity at human TRPV1 expressed in CHO cells assessed as inhibition of capsaicin-induced Ca2+ influx preincubated for 2.5 mins followed by capsaicin addition measured for 1 min by luminescence assay; assay type: cell-based
Transient receptor potential cation channel subfamily V member 1, sequence (Q8NER1 whole entry): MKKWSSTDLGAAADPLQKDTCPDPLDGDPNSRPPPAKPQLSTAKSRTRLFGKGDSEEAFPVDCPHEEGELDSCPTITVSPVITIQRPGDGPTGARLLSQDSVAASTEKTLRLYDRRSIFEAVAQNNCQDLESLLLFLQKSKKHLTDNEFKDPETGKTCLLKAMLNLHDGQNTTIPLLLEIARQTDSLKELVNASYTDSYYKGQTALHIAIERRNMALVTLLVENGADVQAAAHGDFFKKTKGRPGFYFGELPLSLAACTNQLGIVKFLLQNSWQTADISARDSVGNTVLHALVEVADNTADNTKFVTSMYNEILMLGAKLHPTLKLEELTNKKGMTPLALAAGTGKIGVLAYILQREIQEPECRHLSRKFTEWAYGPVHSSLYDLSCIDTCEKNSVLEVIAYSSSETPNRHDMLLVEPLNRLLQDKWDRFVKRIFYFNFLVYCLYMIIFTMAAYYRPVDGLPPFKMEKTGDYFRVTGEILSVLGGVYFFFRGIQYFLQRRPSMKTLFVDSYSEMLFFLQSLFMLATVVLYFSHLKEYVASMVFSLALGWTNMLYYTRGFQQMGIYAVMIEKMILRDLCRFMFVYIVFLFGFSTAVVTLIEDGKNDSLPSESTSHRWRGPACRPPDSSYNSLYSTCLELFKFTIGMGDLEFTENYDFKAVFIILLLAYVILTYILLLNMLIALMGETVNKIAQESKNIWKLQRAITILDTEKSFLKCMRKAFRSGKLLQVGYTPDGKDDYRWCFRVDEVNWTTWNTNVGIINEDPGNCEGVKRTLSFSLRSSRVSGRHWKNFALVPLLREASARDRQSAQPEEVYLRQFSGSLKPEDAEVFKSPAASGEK

[30] = biological target: T1, Transient receptor potential cation channel subfamily A member 1; experiment: Agonist activity at human TRPA1 expressed in tetracycline-inducible T-REx expression system transfected CHO cells assessed as increase in Ca2+ influx measured for 2 mins by Fluo-4 dye based FLIPR assay; assay type: cell-based; procedure, shortened: as §4
Liver microsome [31] = experiment: Drug metabolism in rat liver microsomes assessed as 3-((3-(2-(4-Chlorophenyl)-2-hydroxyethyl)-1,2,4-oxadiazol-5-yl)-methyl)pyrido[2,3-d]pyrimidin-4(3H)-one formation; assay type: ADME
Liver microsome [32] = experiment: Drug metabolism in human liver microsomes assessed as 3-((3-(2-(4-Chlorophenyl)-2-hydroxyethyl)-1,2,4-oxadiazol-5-yl)-methyl)pyrido[2,3-d]pyrimidin-4(3H)-one formation; assay type: ADME

IC50 [1] [nM] | IC50 [2] [nM] | microsomal CLint [3] [µL/min/mg] | microsomal CLint [4] [µL/min/mg] | SMILES | other results
1330 | 791 | 40 | 186 | O=C(Cn1cnc2c(F)cccc2c1=O)NCCc1ccc(Cl)cc1 | –
286 | 306 | 397 | > 399 | O=C(Cn1cnc2c(C(F)(F)F)cccc2c1=O)NCCc1ccc(Cl)cc1 | –
265 | 287 | – | – | Cc1ccc2ncn(CC(=O)NCCc3ccc(Cl)cc3)c(=O)c2c1 | –
> 4200 | > 16700 | 144 | 829 | Cc1ccc2c(=O)n(CC(=O)NCCc3ccc(Cl)cc3)cnc2c1 | –
156 | 89 | 35 | 122 | O=c1c2cccnc2ncn1Cc1noc(CCc2ccc(Cl)cc2)n1 | IC50 [5]: 1580 nM; AUC(0-inf) [6]: 19.2 µM·h; Tmax [7]: 0.5 h; fCmax (Rattus norvegicus [8]): 1 µM; half-life [9]: 4 h; EC50 [10]: > 40000 nM; EC50 [11]: > 40000 nM; bioavailability [12]: 52%; clearance [13]: 36.7 mL/min/kg; IC50 [14]: 411 nM; CL free (Rattus norvegicus [15]): 400 mL/min/kg; Ratio [16]: 3; fraction unbound [17]: 0.093; half-life [18]: 0.4 h; Vd [19]: 1 L/kg; Cmax [20]: 10.3 µM
– | 1370 | – | – | COc1ccc(CCNC(=O)Cn2cnc3c(C)cccc3c2=O)cc1 | –
> 8330 | – | – | – | Cc1cccc2c(=O)n(CC(=O)NCCc3ccccc3)cnc12 | –
> 16700 | > 16700 | – | – | COc1cccc(CCNC(=O)Cn2cnc3c(C)cccc3c2=O)c1 | –
> 16700 | – | 31 | 104 | O=C(Cn1cnc2ccccc2c1=O)NCCc1ccc(Cl)cc1 | –
71 | 75 | < 14 | < 14 | C/C(=C\c1noc(Cn2cnc3ncn(C)c3c2=O)n1)c1ccc(Cl)cc1 | IC50 [5]: 63 nM; AUC(0-inf) [21]: 117 µM·h; Tmax [22]: 2 h; EC50 [10]: > 40000 nM; EC50 [11]: > 40000 nM; half-life [23]: 10 h; Cmax [24]: 6.5 µM; fCmax (Rattus norvegicus [25]): 0.2 µM; IC50 [14]: 55 nM; fraction unbound [17]: 0.033; Ratio [26]: 4
> 16700 | > 16700 | – | – | COc1ccccc1CCNC(=O)Cn1cnc2c(C)cccc2c1=O | –
165 | 274 | 76 | < 14 | C/C(=C\c1nc(Cn2cnc3ncn(C)c3c2=O)no1)c1ccc(Cl)cc1 | –
685 | 142 | 194 | > 399 | Cc1cccc2c(=O)n(CC(=O)NCCc3ccc(OC(F)F)cc3)cnc12 | IC50 [5]: 6270 nM; IC50 [27]: > 20000 nM; EC50 [28]: > 25000 nM; EC50 [10]: > 47000 nM; EC50 [11]: > 47000 nM; IC50 [29]: > 20000 nM; EC50 [30]: > 25000 nM; IC50 [14]: 2620 nM
16 | 35 | 340 | > 399 | Cc1ccnc2ncn(Cc3nc(CCc4ccc(Cl)cc4)no3)c(=O)c12 | –
1460 | 2150 | 34 | 455 | COc1cccc2c(=O)n(CC(=O)NCCc3ccc(Cl)cc3)cnc12 | –
1710 | 1080 | 14 | 179 | O=C(Cn1cnc2cnccc2c1=O)NCCc1ccc(Cl)cc1 | –
802 | 358 | 224 | 706 | Cc1cccc2c(=O)n(CC(=O)NCCc3ccc(Cl)cc3)cnc12 | –
1180 | 1170 | < 14 | 18 | O=C(Cn1cnc2ncccc2c1=O)NCCc1ccc(Cl)cc1 | –
– | – | – | – | C/C(=C\c1nc(Cn2cnc3ncccc3c2=O)no1)c1ccc(Cl)cc1 | AUC(0-inf) [6]: 94.9 µM·h; Tmax [7]: 2.7 h; fCmax (Rattus norvegicus [8]): 0.1 µM; half-life [9]: 5.1 h; bioavailability [12]: 32%; fraction unbound [17]: 0.012; half-life [18]: 4.2 h; Vd [19]: 1.4 L/kg; Cmax [20]: 8 µM
70 | 112 | 301 | 736 | Cc1cccc2ncn(CC(=O)NCCc3ccc(Cl)cc3)c(=O)c12 | –
211 | 136 | 19 | 44 | Cn1cnc2ncn(Cc3noc(CCc4ccc(Cl)cc4)n3)c(=O)c21 | –
41 | 31 | 56 | 94 | O=c1c2cccnc2ncn1Cc1nc(CC(F)c2ccc(Cl)cc2)no1 (racemic) | –
41 | 21 | 32 | 131 | O=c1c2cccnc2ncn1Cc1nc(CCc2ccc(Cl)cc2)no1 | IC50 [5]: 376 nM; EC50 [10]: > 40000 nM; EC50 [11]: > 40000 nM; clearance [13]: 98.3 mL/min/kg; Drug metabolism (Liver microsome [31]): metabolite_detected; IC50 [14]: 120 nM; Drug metabolism (Liver microsome [32]): metabolite_detected; fraction unbound [17]: 0.144; half-life [18]: 0.3 h; Vd [19]: 2 L/kg
201 | 56 | 49 | 297 | N#Cc1cccc2c(=O)n(CC(=O)NCCc3ccc(Cl)cc3)cnc12 | –
